In paper PMC2908029 (Current radiopharmaceuticals, 2010):
“And” between values parts separate entries of the source, which are not always exact repeats. Equal entries are not always repeated.

Key:
brain 5-HT1A receptors [1] = test: PET imaging of [11C]S14506 in monkey; type: in vivo, rhesus monkey
human 5-HT1A receptors = conditions: recombinant Chinese hamster ovary cells, room temperature; cited from earlier work
5-HT1A receptors = conditions: cited from earlier work
Stability in whole blood = type: in vitro ADME; conditions: rat whole blood in vitro, 125 min, room temperature
[2] = Distribution between blood components; type: in vitro ADME; conditions: rat, without hematocrit correction
In short: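 [18F]-labelled test compound (0.8 μCi) added to heparinized rat whole blood (from cardiac puncture) in duplicate tubes and incubated at room temperature for 27 min. Blood centrifuged at 1800 × g for 3 min, plasma separated, and all fractions γ-counted. Percent radioactivity in plasma and in cells reported without hematocrit correction.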

[3] = Emergence of radiometabolites in monkey plasma; type: in vivo, rhesus monkey; conditions: over the PET study
Plasma protein binding = type: in vitro ADME; conditions: rat plasma
brain 5-HT1A receptors [4] = target: T1, brain 5-HT1A receptors (Rattus norvegicus, UniProt P19327); test: PET imaging of [11C]S14506 in rat; type: in vivo, Sprague-Dawley rat; conditions: i.v.
T1 sequence (P19327 1-422): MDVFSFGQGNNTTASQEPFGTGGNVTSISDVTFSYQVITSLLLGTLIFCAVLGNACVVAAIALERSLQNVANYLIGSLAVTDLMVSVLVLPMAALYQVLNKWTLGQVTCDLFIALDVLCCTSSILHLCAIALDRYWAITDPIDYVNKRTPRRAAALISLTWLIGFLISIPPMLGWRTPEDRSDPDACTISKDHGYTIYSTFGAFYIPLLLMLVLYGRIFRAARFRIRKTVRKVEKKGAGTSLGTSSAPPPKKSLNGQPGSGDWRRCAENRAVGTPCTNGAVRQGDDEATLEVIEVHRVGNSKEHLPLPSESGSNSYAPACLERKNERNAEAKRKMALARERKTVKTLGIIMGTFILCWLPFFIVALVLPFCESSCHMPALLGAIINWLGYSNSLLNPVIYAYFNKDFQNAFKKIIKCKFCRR

brain 5-HT1A receptors [5] = test: PET imaging of [18F]S14506 in monkey; type: in vivo, rhesus monkey; conditions: absence of radioactivity accumulation in skull
[6] = Ex vivo biodistribution and radiometabolite composition of [18F]S14506 in rat; parameters: species or system Sprague-Dawley rat
[7] = Stability in sodium phosphate buffer; type: physicochemical; conditions: sodium phosphate buffer (0.15 M), room temperature, 2.5 h
[8] = Effect of cyclosporin A on rat plasma and brain levels of [18F]S14506; type: in vivo; conditions: 30 min after administration

## COc1ccc2cccc(N3CCN(CCNC(=O)c4ccc(F)cc4)CC3)c2c1 [S14506, 1-[2-(4-fluorobenzoylamino)ethyl]-4-(7-methoxynaphthyl)piperazine, reference compound]
Brain 5-HT1A receptors [1]; monkey, cerebellar time-activity curves (non-specific binding)
  time required for a 50% decrease in cerebellar radioactivity: > 32 min
Human 5-HT1A receptors
  off rate from human 5-HT1A receptors: 0.029 min⁻¹

## COc1ccccc1N1CCN(CCCCn2ncc(=O)n(C)c2=O)CC1 [[^11C]CUMI-101, [O-methyl-^11C]2-(4-(4-(2-methoxyphenyl)piperazin-1-yl)butyl)-4-methyl-1,2,4-triazine-3,5(2H,4H)dione]
5-HT1A receptors; read-out: Ki, 5-HT1A receptor affinity
  Ki: 0.15 nM

## [11CH3]Oc1ccc2cccc(N3CCN(CCNC(=O)c4ccc(F)cc4)CC3)c2c1 [[^11C]S14506]
Stability in whole blood
  unchanged radioligand after incubation with whole blood: > 99.5%
[2]
  whole blood distribution to cellular components: 40.9%
  whole blood distribution to plasma: 59.1%
[3]
  maximal share of the second (minor) radiometabolite in plasma radioactivity: ≤ 3.1%
Brain 5-HT1A receptors [1]; monkey pre-treated with tariquidar 4 mg/kg, i.v., 30 min before
  peak brain radioactivity: 240 % SUV and ~ 240 % SUV
Brain 5-HT1A receptors [1]; monkey, baseline, i.v., at 7 min
  peak whole brain radioactivity: ~ 170 % SUV
Plasma protein binding
  free in plasma (plasma protein binding): 0.52%
Brain 5-HT1A receptors [4]; rat pre-treated with cyclosporin A 25 mg/kg
  peak whole brain radioactivity: ~ 310 % SUV
Brain 5-HT1A receptors [4]; rat pre-treated with cyclosporin A 50 mg/kg
  peak whole brain radioactivity: ~ 350 % SUV
Brain 5-HT1A receptors [4]; rat, baseline, at 2 min
  peak whole brain radioactivity: 210 % SUV and ~ 210 % SUV

## COc1ccc2cccc(N3CCN(CCNC(=O)c4ccc([18F])cc4)CC3)c2c1 [[^18F]S14506]
Brain 5-HT1A receptors [5]
  radiodefluorination: not radiodefluorinated
[6]; 30 min after administration of [18F]S14506, n = 1 rat
  Composition (%) of radioactivity, Cerebellum: 93.9%
[6]; 30 min after administration of [18F]S14506, n = 2 rats
  Composition (%) of radioactivity, Remainder of brain: 97.2 ± 0.20%
[6]; 30 min after administration of [18F]S14506, n = 3 rats (mean ± SD)
  Composition (%) of radioactivity, Plasma: 38.6 ± 0.17%
[2]
  whole blood distribution to cellular components: 25.8%
  whole blood distribution to plasma: 74.2%
Plasma protein binding
  free in plasma (plasma protein binding): 0.61%
[7]
  stability to incubation in buffer: stable
[8]; Control
  [18F]S14506 concentration (%SUV), Remainder of brain: 141 %SUV
[8]; Cyclosporin A treated (50 mg/kg, i.v.)
  [18F]S14506 concentration (%SUV), Remainder of brain: 211 %SUV

## WAY-100635
5-HT1A receptors; read-out: Kd, 5-HT1A receptor affinity
  Kd: 0.1 nM
